Experiment [1] deals with Toxoplasma gondii. Kind of experiment: Antimicrobial activity against Toxoplasma gondii type 1 RH strain infected in human foreskin fibroblasts monolayer assessed as inhibition of parasite replication after 24 hrs by phase-contrast microscopy. It is filed as functional, organism-based.
The test system of experiment [2] is Toxoplasma gondii. Kind of experiment: Antimicrobial activity against GFP-expressing Toxoplasma gondii type 1 RH strain ip infected in NMRI mouse assessed as decrease in infected peritoneal cells in peritoneal cavity lavage at 32 mg/kg, ip administered 3 days postinfection for 5 days. In kind it is functional, organism-based. Also on record: dose 32 mg/kg. The gist of the method: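 Female NMRI mice infected i.p. with GFP-expressing RH tachyzoites. From day 3 post-infection, drug was given i.p. at 32 mg/kg/day for 5 days. Vehicle was ethanol-DMSO (1:1), sonicated at 70°C, then diluted with an equal volume of PBS. Vehicle-treated mice served as controls. On day 8, peritoneal lavage cells were fixed in 3.7% formaldehyde, and the percentage of GFP-infected cells was measured by flow cytometry. Data pooled from three experiments.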

For experiment [3], the system named is Toxoplasma gondii. Kind of experiment: Antimicrobial activity against GFP-expressing Toxoplasma gondii type 1 RH strain ip infected in NMRI mouse assessed as decrease in parasite DNA level in liver at 32 mg/kg, ip administered 3 days postinfection for 5 days by quantitative PCR analysis. In kind it is functional, organism-based. Also on record: dose 32 mg/kg. The method, boiled down:
(§1)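 Same i.p.-infected NMRI model and dosing regimen; liver and lung collected on day 8. Parasite DNA was quantified by qPCR targeting the T. gondii cryptic gene, using 250 ng total DNA, 2 mM MgCl2, 1 μM each primer and 0.2 μM each hybridization probe. Cycling: 50 cycles of 95°C, 52°C and 72°C. Standard curve of 250 to 2.5 pg parasite DNA run each time; crossing points by second-derivative method.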

In experiment [4] the test system is Toxoplasma gondii. Briefly: Antimicrobial activity against Toxoplasma gondii type 1 RH strain infected in human foreskin fibroblasts monolayer assessed as inhibition of parasite replication at 1 uM after 24 hrs by phase-contrast microscopy. In kind it is functional. The gist of the method:
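Confluent human foreskin fibroblast monolayers infected with RH tachyzoites, then exposed to compound (top concentration 1 μM) or DMSO control for 24 h. Read-out was the average number of parasites per vacuole-type count, relative to control.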

The test system of experiment [5] is Toxoplasma gondii. Kind of experiment: Antimicrobial activity against Toxoplasma gondii type 2 ME49 strain orally infected in ip dosed IRF-8 deficient mouse brain assessed as decrease in Toxoplasma DNA level measured per 250 ng total DNA administered for 5 days after 3 days post 28 day 400 mg/dl sulfadiazine dosing by quantitative PCR analysis (Rbv = 134 +/- 226.1 pg DNA). It is filed as functional. The method, boiled down: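 Chronic model: mice infected with ME49; sulfadiazine 400 mg/dl given from day 2 for 28 days to allow cyst formation. Three days after withdrawal, mice received drug daily for 5 days, in groups of four, repeated three times. On day 39, brain parasite load was measured by qPCR as pg T. gondii DNA per 250 ng total DNA.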

In experiment [6] the test system is Toxoplasma gondii. Briefly: Antimicrobial activity against Toxoplasma gondii type 2 ME49 strain orally infected in ip dosed IRF-8 deficient mouse brain assessed as decrease in inflammatory foci administered for 5 days after 3 days post 28 day 400 mg/dl sulfadiazine dosing […]. In kind it is functional, organism-based. The gist of the method:
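Same ME49 chronic model: sulfadiazine 400 mg/dl for 28 days, then daily drug for 5 days starting 3 days after withdrawal, four mice per group, repeated three times. Brain inflammatory foci were graded as mean inflammatory scores using a previously described scoring method.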

Experiment [7] deals with Toxoplasma gondii. Briefly: Antimicrobial activity against GFP-expressing Toxoplasma gondii type 1 RH strain ip infected in NMRI mouse assessed as decrease in parasite DNA level in lungs at 32 mg/kg, ip administered 3 days postinfection for 5 days by quantitative PCR analysis. It is filed as functional, organism-based. Also on record: dose 32 mg/kg. The method, boiled down: as §1

Activity calls are given as the source filed them. The calls are words filed in the database; no cut-off is given here.

For 6 molecules, IC50, Activity and inhibition results are on record in ChEMBL document CHEMBL1212767, “In vitro and in vivo activities of 1-hydroxy-2-alkyl-4(1H)quinolone derivatives against Toxoplasma gondii” (Antimicrob Agents Chemother, 2010).

Consider `CCCCCCCCCCCCc1cc(=O)c2ccccc2n1O`, for which the IC50 (in general, the midpoint of a concentration-inhibition curve) in experiment [1] was determined as 4.2 nM. Moreover, the result in experiment [2] and in experiment [3] was Active.

Turning to `CCCCCCCCCCCCc1cc(=O)c2cc(OCCN(C)C)ccc2n1O`, in experiment [1], the inhibition – broadly, how much of the control response was suppressed – is “inactive”.

For `CCCCCCCCCCCCc1c(C)n(O)c2ccc(OCCN(C)C)cc2c1=O`, the inhibition at 1 µM in experiment [4] was 38%.

For `CCCCCCCCCCCCc1c(C)n(O)c2ccccc2c1=O`, the IC50 in experiment [1] came out at 0.8 nM. Moreover, the result in experiment [2], in experiment [3], in experiment [6] and in experiment [7] was Active. Further, the Activity in experiment [5] stood at 6.7 pg.

Take `O=C1C(O)=C([C@H]2CC[C@H](c3ccc(Cl)cc3)CC2)C(=O)c2ccccc21` [ATOVAQUONE]: the Activity in experiment [5] amounted to 0.8 pg. Moreover, the outcome in experiment [3], in experiment [6] and in experiment [7] was Active.

As to `CCCCCCCCCCCCc1c(C)c(=O)c2ccccc2n1O` [COMPOUND A], the IC50 in experiment [1] was 0.4 nM. The outcome in experiment [2], in experiment [3] and in experiment [6] was Active.
